This note sets out measurements from ChEMBL document CHEMBL1149307, “Potent and selective farnesyl transferase inhibitors” (J Med Chem, 2004).

Experiment [1] is described as follows: Inhibition of Sprague-Dawley rat brain GGTI by continuous fluorescence assay. In short, it runs like this: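 GGT-I source: rat brain cytosol (male Sprague–Dawley, 100 000g supernatant). Buffer: 50 mM Tris-HCl pH 7.5, 5 mM MgCl2, 10 μM ZnCl2, 5 mM DTT, 0.01% dodecyl maltoside, 5.4 mg/mL protein, 4 μM dansyl-GCVLL, 10 μM GGPP. Incubated at 25 °C; fluorescence followed for 10 min at ex 340/em 505 nm. IC50 taken from sigmoid fit of rate against inhibitor concentration.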

A short description of experiment [2]: Inhibition of Sprague-Dawley rat brain FTase by continuous fluorescence assay. In short, it runs like this: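 Enzyme source: cytosolic fraction (100 000g supernatant) of brains from male Sprague–Dawley rats aged 9–10 weeks, kept at -80 °C. Reaction: 50 mM Tris-HCl pH 7.5, 5 mM MgCl2, 10 μM ZnCl2, 5 mM DTT, 0.01% n-dodecyl-β-D-maltoside, 5.4 mg/mL cytosolic protein, 1.3 μM dansyl-CVIM, 25 μM FPP. Run at 25 °C, fluorescence (ex 340/em 505 nm) recorded 10 min. IC50 obtained by fitting ΔF/Δt versus inhibitor concentration.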

In a further experiment the test system is DLD-1. Put plainly: Growth inhibition of human DLD1 cells by MTT assay after 72 hrs. It is filed as functional, cell-based. As to conditions: DLD-1, 72 h. The essentials:
(§1)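 Cells (H-Ras-transformed NIH3T3 fibroblasts; K-Ras-transformed DLD-1 colon adenocarcinoma; L-1210 leukaemia) grown in RPMI + 10% fetal calf serum. Seeded and allowed to grow 24 h, then exposed to a range of inhibitor concentrations for 72 h, 1% DMSO final. Growth read by colorimetric MTT assay; EC50 derived.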
(Formazan colour is commonly taken as a measure of viable cells.)

Another experiment concerns L1210. The experiment is described as follows: Growth inhibition of mouse L1210 cells by MTT assay after 72 hrs. It is filed as functional, cell-based. As to conditions: L1210, 72 h. The essentials: as §1
For a further experiment, the system named is NIH3T3. Put plainly: Growth inhibition of H-Ras transformed […] cells by MTT assay after 72 hrs. The experiment is classed as functional, cell-based. As to conditions: Mus musculus, NIH3T3, 72 h. In short, it runs like this:
as §1

Where only a bound is given, the exact number is not on record here.

On to `CSCC[C@@H](C(=O)O)N(C(=O)c1ccccc1)C1CCN(Cc2cncn2Cc2ccc(C#N)cc2)CC1`, for which the IC50 (commonly the concentration at which inhibition is half-maximal) in experiment [1] is greater than 2000 nM; in experiment [2], 10 nM.

With `CCC(C)[C@@H](C(=O)OC)N(C(=O)c1ccccc1)C1CCN(Cc2cncn2Cc2ccc(C#N)cc2)CC1` (stereo partly specified), the IC50 was greater than 2000 nM in experiment [1] and 32.7 nM in experiment [2].

On to `CC(C)C[C@H](NC(=O)c1ccc(NC(=O)[C@@H](N)CS)cc1-c1ccccc1)C(=O)O`, for which the results for the IC50 in experiment [1] and in experiment [2] were 12.4 nM and 56.2 nM, respectively.

With `COC(=O)[C@H](CCSC)N(C(=O)c1ccccc1)C1CCN(Cc2cncn2Cc2ccc(C(F)(F)F)cc2)CC1`, the midpoint of inhibition in experiment [2], the IC50, lay at 43.9 nM.

Turning to `COC(=O)[C@H](CCSC)N(C(=O)c1ccccc1)C1CCN(Cc2cncn2Cc2ccc(C)cc2)CC1`, half-maximal inhibition in experiment [2] (IC50) was put at 600 nM.

For the compound `COC(=O)[C@H](CCSC)N(C(=O)c1ccccc1)C1CCN(C(=O)C(N)CS)CC1` (stereo partly specified), the EC50 (in general, the midpoint of the concentration-response curve) is 18100 nM in the experiment with DLD-1 and greater than 10000 nM in the experiment on L1210. Further, the IC50 was greater than 100 nM in experiment [1] and 22.8 nM in experiment [2].

In the case of `COC(=O)[C@H](CCSC)N(C(=O)c1ccccc1)C1CCN(Cc2cncn2Cc2ccccc2)CC1`, the IC50 in experiment [2] came out at 397 nM.

As to `COC(=O)[C@H](CCSC)N(C(=O)c1ccccc1)C1CCN(Cc2cncn2Cc2ccc(OC)cc2)CC1`, the IC50 in experiment [2] was 575 nM.

Consider `COC(=O)[C@H](CCSC)N(Cc1ccccc1)C1CCN(Cc2cncn2Cc2ccc(C#N)cc2)CC1`, for which the values for the 50% effective concentration (EC50) in the experiment on DLD-1 and with L1210 were 12900 nM and greater than 5000 nM, respectively. Besides, the IC50 in experiment [1] is greater than 2000 nM; in experiment [2], 2.35 nM.

For the compound `COC(=O)[C@H](Cc1ccccc1)N(C(=O)c1ccccc1)C1CCN(Cc2cncn2Cc2ccc(C#N)cc2)CC1`, the IC50 in experiment [1] is greater than 2000 nM; in experiment [2] it was 22 nM.

As to `N#Cc1ccc(Cn2cncc2CN2CCC(N(C(=O)c3ccccc3)[C@@H](Cc3ccccc3)C(=O)O)CC2)cc1`, the half-maximal inhibitory concentration (IC50) in experiment [1] is greater than 2000 nM; in experiment [2], 54.1 nM.

As for `COC(=O)[C@H](CCSC)N(C(=O)c1ccccc1)C1CCN(Cc2cncn2Cc2ccc(C#N)cc2)CC1`, the EC50 with DLD-1 stood at 9200 nM; in the experiment on L1210, 20 nM; in the experiment on NIH3T3 it was 1330 nM. The results for the IC50 in experiment [1] and in experiment [2] were greater than 2000 nM and 4.6 nM, respectively.

As for `CSCC[C@H](NC(=O)c1ccc(NC(=O)[C@@H](N)CS)cc1)C(=O)O`, the IC50 in experiment [1] was greater than 100 nM; in experiment [2], 72 nM.

Take `CSCC[C@H](NC(=O)[C@H](Cc1ccccc1)NC[C@@H](NC[C@@H](N)CS)C(C)C)C(=O)O`: the results for the concentration for half-maximal inhibition (IC50) in experiment [1] and in experiment [2] were greater than 5000 nM and 34 nM, respectively.
